In ChEMBL document CHEMBL1155223, “2-Phenylpyrazolo[4,3-d]pyrimidin-7-one as a new scaffold to obtain potent and selective human A3 adenosine receptor antagonists: new insights into the receptor-antagonist recognition” (J Med Chem, 2009):

Legend:
Adenosine receptor A3 [1] = target: T1, Adenosine receptor A3 (Homo sapiens, UniProt P0DMS8); experiment: Antagonist activity at human cloned adenosine A3 receptor expressed in CHO cells assessed as inhibition of Cl-IB-MECA-inhibited [3H]cAMP production by scintillation counting; format: functional, cell-based
T1 sequence (P0DMS8 whole entry): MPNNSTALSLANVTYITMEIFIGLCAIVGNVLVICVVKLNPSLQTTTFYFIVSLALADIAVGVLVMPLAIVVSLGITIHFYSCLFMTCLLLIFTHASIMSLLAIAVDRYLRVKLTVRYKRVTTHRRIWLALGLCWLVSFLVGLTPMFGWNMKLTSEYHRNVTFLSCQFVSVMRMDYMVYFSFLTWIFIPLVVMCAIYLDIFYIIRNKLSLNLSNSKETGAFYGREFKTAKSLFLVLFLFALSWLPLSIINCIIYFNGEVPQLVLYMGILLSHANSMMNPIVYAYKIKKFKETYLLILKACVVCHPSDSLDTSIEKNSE
Method in brief: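 hA3-transfected CHO cells (1 × 10⁶ cells/assay), preincubated 10 min at 37 °C with adenosine deaminase 2 IU/mL plus Ro 20-1724, pH 7.4; forskolin 1 μM and Cl-IB-MECA 100 nM present. Stopped with cold 6% TCA; cAMP measured by [3H]cAMP binding-protein competition. IC50 from sigmoid nonlinear regression, mean ± SEM of four experiments; single-point data at 1 μM as percent inhibition.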

Adenosine receptor A3 [2] = target: T1, Adenosine receptor A3; experiment: Displacement of [125I]AB-MECA from human cloned adenosine A3 receptor expressed in CHO cells after 120 mins by scintillation counting; format: cell-based
Method in brief: (§1)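 hA3 CHO membranes (50 μg protein) incubated with [125I]AB-MECA 0.5 nM in 50 mM Tris-HCl, 10 mM MgCl2, 1 mM EDTA, pH 7.4, 120 min at 4 °C; six to eight ligand concentrations. Nonspecific binding with 1 μM AB-MECA. Ki via Cheng–Prusoff, mean ± SEM of four assays in duplicate; percent inhibition given at 1 μM.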

[3] = target: T2, Adenosine receptor A1 (Homo sapiens) (UniProt P30542); experiment: Inhibition of [125I]DPCPX binding to human cloned adenosine A1 receptor expressed in CHO cells at 1 uM after 120 mins by scintillation counting; format: cell-based; conditions: in the assay text read “[3H]DPCPX” for “[125I]DPCPX”
T2 sequence (whole entry): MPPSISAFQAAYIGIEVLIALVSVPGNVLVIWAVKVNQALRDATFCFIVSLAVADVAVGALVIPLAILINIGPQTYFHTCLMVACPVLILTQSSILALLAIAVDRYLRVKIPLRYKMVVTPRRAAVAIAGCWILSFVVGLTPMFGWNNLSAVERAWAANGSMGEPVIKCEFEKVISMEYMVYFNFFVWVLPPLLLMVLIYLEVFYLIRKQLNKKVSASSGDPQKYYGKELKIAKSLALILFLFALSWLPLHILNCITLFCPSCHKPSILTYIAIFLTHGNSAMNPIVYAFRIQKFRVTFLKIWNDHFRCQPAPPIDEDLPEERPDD
Method in brief: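 Membranes from hA1 CHO (50 μg protein) with [3H]DPCPX 1 nM, 50 mM Tris-HCl pH 7.4, 120 min at 25 °C; nonspecific binding defined by 10 μM CHA. Percent inhibition at 1 μM test compound.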

[4] = target: Adenosine receptor A2a (Homo sapiens) (UniProt P29274); experiment: Inhibition of [125I]Z241385 binding to human cloned adenosine A2A receptor expressed in CHO cells at 1 uM after 120 mins by scintillation counting; format: cell-based
[5] = target: T3, Adenosine receptor A2b (Homo sapiens) (UniProt P29275); experiment: Antagonist activity at human adenosine A2B receptor expressed in CHO cells assessed as inhibition of NECA-stimulated [3H]cAMP production at 1 uM by scintillation counting; format: functional, cell-based
T3 sequence (whole entry): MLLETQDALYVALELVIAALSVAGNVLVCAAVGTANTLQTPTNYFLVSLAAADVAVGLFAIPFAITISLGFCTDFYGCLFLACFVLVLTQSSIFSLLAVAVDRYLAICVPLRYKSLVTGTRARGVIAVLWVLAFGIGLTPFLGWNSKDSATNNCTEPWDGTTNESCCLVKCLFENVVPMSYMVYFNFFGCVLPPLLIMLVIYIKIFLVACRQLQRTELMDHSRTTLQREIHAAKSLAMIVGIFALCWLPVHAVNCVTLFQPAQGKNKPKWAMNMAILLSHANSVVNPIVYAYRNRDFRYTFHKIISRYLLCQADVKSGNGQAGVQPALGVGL
Method in brief: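 Suspended CHO cells stably expressing hA2B (1 × 10⁶ cells/assay) in buffer with adenosine deaminase 2 IU/mL and Ro 20-1724, preincubated 10 min at 37 °C, pH 7.4. Stimulated with NECA 200 nM; compound at 1 μM; percent inhibition reported. Stopped with cold 6% TCA, ether-extracted, cAMP quantified by [3H]cAMP competition with beef adrenal binding protein.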

[6] = target: T4, Adenosine receptor A3 (Homo sapiens) (UniProt P0DMS8); experiment: Inhibition of [125I]AB-MECA binding to human cloned adenosine A3 receptor expressed in CHO cells at 1 uM after 120 mins by scintillation counting; format: cell-based; method in brief: as §1
T4 sequence (whole entry): T1 sequence (P0DMS8 whole entry)

[7] = target: T4, Adenosine receptor A3 (Homo sapiens); conditions: CHO, 1 uM

Adenosine receptor A2a (Homo sapiens), sequence (P29274 whole entry): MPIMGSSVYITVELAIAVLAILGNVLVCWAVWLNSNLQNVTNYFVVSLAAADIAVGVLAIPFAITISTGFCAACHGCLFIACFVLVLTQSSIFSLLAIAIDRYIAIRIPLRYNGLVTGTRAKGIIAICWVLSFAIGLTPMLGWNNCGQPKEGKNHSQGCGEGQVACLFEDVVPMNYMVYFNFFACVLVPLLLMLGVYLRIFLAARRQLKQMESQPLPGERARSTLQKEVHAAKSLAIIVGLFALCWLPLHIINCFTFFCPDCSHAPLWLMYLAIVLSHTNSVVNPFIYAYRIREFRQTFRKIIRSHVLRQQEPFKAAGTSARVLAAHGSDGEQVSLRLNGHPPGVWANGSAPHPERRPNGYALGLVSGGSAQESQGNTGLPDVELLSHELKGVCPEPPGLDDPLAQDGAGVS

| SMILES | IC50 (Adenosine receptor A3 [1]) | Ki (Adenosine receptor A3 [2]) | inhibition [3] | inhibition [4] | inhibition [5] | inhibition [6] | inhibition [7] |
| --- | --- | --- | --- | --- | --- | --- | --- |
| COc1ccc(-n2cc3nc(C)[nH]c(=O)c3n2)cc1 | 5.2 nM | 1.2 nM | 5% | 1% | 2% |  |  |
| Nc1nc(NCCc2ccc(O)cc2)nc2nc(-c3ccco3)nn12 |  |  |  |  |  | 5% | 2% |
| COc1ccc(-n2cc3nc(-c4ccccc4)[nH]c(=O)c3n2)cc1 |  |  | 1% | 1% | 5% | 16% |  |
| Cc1ccc(-n2cc3nc(C)[nH]c(=O)c3n2)cc1 | 46 nM | 10 nM | 1% | 1% | 4% |  |  |
| Cc1nc2cn(-c3ccccc3)nc2c(=O)[nH]1 | 87 nM | 16 nM | 9% | 1% | 2% |  |  |
| O=c1[nH]c(-c2ccccc2)nc2cn(-c3ccccc3)nc12 |  |  | 22% | 10% | 4% | 10% |  |
| O=c1[nH]cnc2cn(-c3ccccc3)nc12 | 725 nM | 185 nM | 1% | 1% | 3% |  |  |
| O=c1[nH]c(Cc2ccccc2)nc2cn(-c3ccccc3)nc12 |  | 900 nM | 11% | 1% | 4% |  | 6% |
| COc1ccc(-n2cc3nc(Cc4ccccc4)[nH]c(=O)c3n2)cc1 | 850 nM | 250 nM | 10% | 1% | 4% |  |  |
| Cc1cccc(-n2cc3nc(C)[nH]c(=O)c3n2)c1 | 354 nM | 72 nM | 4% | 1% | 2% |  |  |
| COc1ccc(-n2cc3nc[nH]c(=O)c3n2)cc1 | 270 nM | 54 nM | 2% | 1% | 3% |  |  |
| CCc1nc2cn(-c3ccc(OC)cc3)nc2c(=O)[nH]1 | 63 nM | 14 nM | 1% | 1% | 5% |  |  |
| O=c1[nH]c(=O)c2nn(-c3ccccc3)cc2[nH]1 |  |  | 4% | 5% | 2% | 12% |  |
| CCc1nc2cn(-c3ccccc3)nc2c(=O)[nH]1 | 245 nM | 52 nM | 11% | 6% | 1% |  |  |
